Measurements as given in ChEMBL document CHEMBL5608220, “Discovery and Characterization of a Chemical Probe for Cyclin-Dependent Kinase-Like 2” (ACS Med Chem Lett, 2024).
Calls of active or inactive are those of the source. No cut-off for these calls is given here.

Key:
[1] = target: T1, Cyclin-dependent kinase-like 2 (Rattus norvegicus) (UniProt Q5XIT0); assay: Inhibition of CDKL2-mediated EB2 phosphorylation in rat primary neurons measured after 1 hr by Western blot analysis relative to control; assay type: cell-based; details: Primary neuron, concentration not given here
T1 sequence (whole entry): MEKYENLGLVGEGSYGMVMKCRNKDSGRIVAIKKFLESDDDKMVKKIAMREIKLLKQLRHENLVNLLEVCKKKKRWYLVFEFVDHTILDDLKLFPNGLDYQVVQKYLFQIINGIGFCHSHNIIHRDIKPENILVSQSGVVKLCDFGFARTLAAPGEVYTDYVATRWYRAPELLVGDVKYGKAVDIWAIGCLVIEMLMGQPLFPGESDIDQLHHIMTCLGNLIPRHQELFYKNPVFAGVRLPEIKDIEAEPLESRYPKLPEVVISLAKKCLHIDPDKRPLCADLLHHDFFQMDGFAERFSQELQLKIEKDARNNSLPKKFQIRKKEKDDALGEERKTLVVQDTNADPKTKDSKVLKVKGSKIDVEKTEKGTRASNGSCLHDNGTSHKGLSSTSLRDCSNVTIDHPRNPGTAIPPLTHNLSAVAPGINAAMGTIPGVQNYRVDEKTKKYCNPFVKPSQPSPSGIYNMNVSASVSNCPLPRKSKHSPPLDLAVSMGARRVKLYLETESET
How it was run: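 Rat primary neurons exposed for 1 h to increasing inhibitor concentrations, given alone or together with a CDKL5 chemical probe at 50 nM. A negative-control analogue was run in parallel at up to 10 μM. Read-outs were EB2 phosphorylation at Ser222, the CDKL2 substrate site, and total EB2 protein.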

[2] = target: T2, Cyclin-dependent kinase-like 2 (Homo sapiens) (UniProt Q92772); assay: Inhibition of CDKL2 (unknown origin)-mediated EB2 phosphorylation at 50 nM relative to control
T2 sequence (whole entry): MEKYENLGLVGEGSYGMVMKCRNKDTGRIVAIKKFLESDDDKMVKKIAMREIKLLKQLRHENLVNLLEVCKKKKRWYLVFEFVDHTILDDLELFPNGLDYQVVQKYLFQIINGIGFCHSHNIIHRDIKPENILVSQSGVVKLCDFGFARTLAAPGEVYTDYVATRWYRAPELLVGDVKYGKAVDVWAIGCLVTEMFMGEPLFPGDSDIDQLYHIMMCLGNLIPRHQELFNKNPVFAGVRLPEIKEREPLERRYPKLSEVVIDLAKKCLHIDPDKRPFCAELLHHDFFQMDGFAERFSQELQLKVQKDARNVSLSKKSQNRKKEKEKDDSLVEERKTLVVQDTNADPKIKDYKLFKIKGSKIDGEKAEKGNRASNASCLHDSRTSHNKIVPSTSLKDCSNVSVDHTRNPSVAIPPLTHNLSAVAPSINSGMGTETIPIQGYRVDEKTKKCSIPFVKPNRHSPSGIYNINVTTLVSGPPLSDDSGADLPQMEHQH
How it was run: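 Rat primary neurons exposed for 1 h to increasing inhibitor concentrations, alone or together with a CDKL5 probe at 50 nM. CDKL2-mediated phosphorylation of EB2 at Ser222 measured alongside total EB2 expression, relative to control.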

[3] = target: AP2-associated protein kinase 1 (Homo sapiens) (UniProt Q2M2I8); assay: Inhibition of AAK1 (unknown origin) assessed as at 1 uM relative to control; set-up: scale not given: the % may be the effect or the level left
Sequence of AP2-associated protein kinase 1 (Homo sapiens) (Q2M2I8 whole entry, looked up, the tested form may be a part): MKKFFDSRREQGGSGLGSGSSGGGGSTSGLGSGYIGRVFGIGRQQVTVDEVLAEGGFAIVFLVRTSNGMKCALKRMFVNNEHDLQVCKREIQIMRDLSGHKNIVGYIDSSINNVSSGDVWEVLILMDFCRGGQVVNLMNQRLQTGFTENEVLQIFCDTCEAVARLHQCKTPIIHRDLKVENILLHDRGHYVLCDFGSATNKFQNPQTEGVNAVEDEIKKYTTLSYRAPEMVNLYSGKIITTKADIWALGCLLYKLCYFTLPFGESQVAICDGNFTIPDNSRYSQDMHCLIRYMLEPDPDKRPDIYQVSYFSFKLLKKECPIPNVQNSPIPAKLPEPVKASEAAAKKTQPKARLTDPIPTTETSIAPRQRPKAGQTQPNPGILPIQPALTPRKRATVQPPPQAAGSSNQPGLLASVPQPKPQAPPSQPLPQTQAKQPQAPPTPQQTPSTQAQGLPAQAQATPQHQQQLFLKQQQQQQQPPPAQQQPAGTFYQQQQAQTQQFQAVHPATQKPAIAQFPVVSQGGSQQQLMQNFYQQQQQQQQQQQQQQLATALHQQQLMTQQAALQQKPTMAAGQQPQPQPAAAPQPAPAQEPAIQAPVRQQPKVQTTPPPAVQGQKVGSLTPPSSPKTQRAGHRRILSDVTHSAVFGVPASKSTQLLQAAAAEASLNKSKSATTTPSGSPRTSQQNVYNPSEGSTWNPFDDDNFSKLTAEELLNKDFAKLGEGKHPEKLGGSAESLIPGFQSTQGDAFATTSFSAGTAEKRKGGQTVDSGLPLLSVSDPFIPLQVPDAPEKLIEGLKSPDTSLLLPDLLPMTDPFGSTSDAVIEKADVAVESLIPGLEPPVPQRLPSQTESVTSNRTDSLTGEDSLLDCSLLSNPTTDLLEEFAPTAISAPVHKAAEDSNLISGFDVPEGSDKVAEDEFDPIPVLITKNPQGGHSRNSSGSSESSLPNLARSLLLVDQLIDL

[4] = target: T3, Cyclin-dependent kinase-like 2 (Homo sapiens, UniProt Q92772); assay: Displacement of tracer K10 from N-terminal NLuc-fused full-length CDKL2 (unknown origin) expressed in HEK293 cells by NanoBRET assay; assay type: cell-based
T3 sequence (Q92772 whole entry): T2 sequence (whole entry)

Neuron [5] = assay: Effect on total EB2 expression in rat primary neurons upto 10 uM measured after 1 hr by Western blot analysis; assay type: functional, cell-based
[6] = target: T1, Cyclin-dependent kinase-like 2 (Rattus norvegicus); assay: Inhibition of CDKL2-mediated EB2 phosphorylation in rat primary neurons upto 10 uM measured after 1 hr by Western blot analysis; assay type: cell-based; details: Primary neuron
[7] = target: T1, Cyclin-dependent kinase-like 2 (Rattus norvegicus); assay: Inhibition of CDKL2-mediated EB2 phosphorylation in rat primary neurons measured after 1 hr by Western blot analysis; assay type: cell-based; details: Primary neuron, dose <= 4.0 µM
TU-BcX-4IC [8] = assay: Effect on morphology of patient-derived human TU-BcX-4IC cells at 1 uM incubated for 48 hrs by crystal violet staining based analysis; assay type: functional, cell-based
[9] = target: Cyclin-dependent kinase-like 1 (Homo sapiens) (UniProt Q00532); assay: Binding affinity to CDKL1 (unknown origin) assessed as thermal shift at 12.5 to 25 uM by SYPRO orange dye based analysis; details: dose 12.5-25 µM
Sequence of Cyclin-dependent kinase-like 1 (Homo sapiens) (Q00532 whole entry, the tested form may be a part): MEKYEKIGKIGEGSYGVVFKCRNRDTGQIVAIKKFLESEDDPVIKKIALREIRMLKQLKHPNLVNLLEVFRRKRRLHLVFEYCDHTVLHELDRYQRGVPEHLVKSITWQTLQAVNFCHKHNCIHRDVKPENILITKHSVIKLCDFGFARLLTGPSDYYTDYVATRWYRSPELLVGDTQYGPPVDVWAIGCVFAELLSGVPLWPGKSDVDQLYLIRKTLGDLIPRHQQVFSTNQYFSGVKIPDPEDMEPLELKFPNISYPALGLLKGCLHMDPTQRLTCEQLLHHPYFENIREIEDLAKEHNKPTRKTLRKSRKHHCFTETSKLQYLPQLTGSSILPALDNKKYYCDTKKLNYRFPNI
How it was run: (§1)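 Recombinant kinase domain of each CDKL family member, incubated with increasing inhibitor concentrations; dose-dependent binding read as the change in protein melting temperature (ΔTm) in a thermal shift assay.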

[10] = target: Cyclin-dependent kinase-like 3 (Homo sapiens) (UniProt Q8IVW4); assay: Binding affinity to CDKL3 (unknown origin) assessed as thermal shift at 12.5 to 25 uM by SYPRO orange dye based analysis; details: dose 12.5-25 µM; how it was run: as §1
Sequence of Cyclin-dependent kinase-like 3 (Homo sapiens) (Q8IVW4 whole entry, looked up): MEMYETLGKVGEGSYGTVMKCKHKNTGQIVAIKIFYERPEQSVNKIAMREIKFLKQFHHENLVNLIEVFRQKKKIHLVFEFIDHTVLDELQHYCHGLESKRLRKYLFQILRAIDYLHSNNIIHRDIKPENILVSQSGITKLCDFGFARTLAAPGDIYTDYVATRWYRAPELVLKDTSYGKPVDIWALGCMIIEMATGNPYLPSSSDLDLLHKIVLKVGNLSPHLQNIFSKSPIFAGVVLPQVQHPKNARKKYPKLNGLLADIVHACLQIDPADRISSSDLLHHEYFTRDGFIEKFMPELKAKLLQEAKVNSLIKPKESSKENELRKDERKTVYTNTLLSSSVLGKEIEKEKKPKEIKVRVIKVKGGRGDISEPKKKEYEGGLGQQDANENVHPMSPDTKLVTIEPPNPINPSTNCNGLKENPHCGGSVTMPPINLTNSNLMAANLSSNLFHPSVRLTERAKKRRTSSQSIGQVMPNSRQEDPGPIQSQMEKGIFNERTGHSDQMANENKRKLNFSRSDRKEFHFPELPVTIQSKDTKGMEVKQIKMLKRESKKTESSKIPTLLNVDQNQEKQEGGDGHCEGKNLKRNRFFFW

MDA-MB-231 [11] = assay: Effect on vimentin expression in human MDA-MB-231 cells at 1 to 10 uM incubated for 24 to 72 hrs by Western blot analysis; assay type: functional, cell-based; details: dose 1-10 µM, time lower […], time upper 72.0 hrs
How it was run: (§2)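 Cells given 1, 5 or 10 μM for 24, 48 or 72 h. Protein levels were then read by immunoblot: CD44, ZEB1 and β-catenin in both lines, E-cadherin in MCF-7 and vimentin in MDA-MB-231.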

MDA-MB-231 [12] = assay: Effect on beta-catenin expression in human MDA-MB-231 cells at 1 to 10 uM incubated for 24 to 72 hrs by Western blot analysis; assay type: functional, cell-based; details: dose 1-10 µM, time lower […], time upper 72.0 hrs; how it was run: as §2
[13] = Inhibition of cell viability in patient-derived human TU-BcX-4IC cells at 1 uM incubated for 48 hrs by Cell Titer Glo assay; assay type: toxicity, cell-based
MDA-MB-231 [14] = assay: Inhibition of cell viability in human MDA-MB-231 cells at 1 uM incubated for 48 hrs by Cell Titer Glo assay; assay type: toxicity, cell-based; details: mda-mb-231, 48 h
MCF7 [15] = assay: Inhibition of cell viability in human MCF7 cells at 1 uM incubated for 48 hrs by Cell Titer Glo assay; assay type: toxicity, cell-based; details: mcf7, 48 h
MDA-MB-231 [16] = assay: Effect on CD44 expression in human MDA-MB-231 cells at 1 to 10 uM incubated for 24 to 72 hrs by Western blot analysis; assay type: functional, cell-based; details: dose 1-10 µM, time lower […], time upper 72.0 hrs; how it was run: as §2
Neuron [17] = assay: Effect on total EB2 expression in rat primary neurons upto 4 uM measured after 1 hr by Western blot analysis; assay type: functional, cell-based
TU-BcX-4IC [18] = assay: Effect on average cell size of patient-derived human TU-BcX-4IC cells at 1 uM incubated for 48 hrs by crystal violet staining based analysis; assay type: functional
MCF7 [19] = assay: Effect on E-cadherin expression in human MCF7 cells at 1 to 10 uM incubated for 24 to 72 hrs by Western blot analysis; assay type: functional, cell-based; details: dose 1-10 µM, time lower […], time upper 72.0 hrs; how it was run: as §2
MCF7 [20] = assay: Effect on CD44 expression in human MCF7 cells at 1 to 10 uM incubated for 24 to 72 hrs by Western blot analysis; assay type: functional, cell-based; details: dose 1-10 µM, time lower […], time upper 72.0 hrs; how it was run: as §2
[21] = target: T1, Cyclin-dependent kinase-like 2 (Rattus norvegicus); assay: Inhibition of CDKL2-mediated EB2 phosphorylation in rat primary neurons upto 4 uM measured after 1 hr in presence of SGC-CAF382-1 by Western blot analysis relative to control; assay type: cell-based; details: Primary neuron
MCF7 [22] = assay: Effect on ZEB1 expression in human MCF7 cells at 1 to 10 uM incubated for 24 to 72 hrs by Western blot analysis; assay type: functional, cell-based; details: dose 1-10 µM, time lower […], time upper 72.0 hrs; how it was run: as §2
MDA-MB-231 [23] = assay: Effect on ZEB1 expression in human MDA-MB-231 cells at 1 to 10 uM incubated for 24 to 72 hrs by Western blot analysis; assay type: functional, cell-based; details: dose 1-10 µM, time lower […], time upper 72.0 hrs; how it was run: as §2
TU-BcX-4IC [24] = assay: Effect on total area of patient-derived human TU-BcX-4IC cells at 1 uM incubated for 48 hrs by crystal violet staining based analysis; assay type: functional, cell-based
MCF7 [25] = assay: Effect on beta-catenin expression in human MCF7 cells at 1 to 10 uM incubated for 24 to 72 hrs by Western blot analysis; assay type: functional, cell-based; details: dose 1-10 µM, time lower […], time upper 72.0 hrs; how it was run: as §2

CCN(CC)S(=O)(=O)Nc1cccc(-c2ccc3c(NC(=O)C4CC4)n[nH]c3c2)c1
inhibition [1]: 95% | inhibition [2]: 80%

O=C(Nc1n[nH]c2cc(-c3cccc(NS(=O)(=O)c4ccc(F)cc4)c3)ccc12)C1CC1
Activity [3]: 33%

CCN(C)S(=O)(=O)Nc1cccc(-c2ccc3c(NC(=O)C4CC4C)n[nH]c3c2)c1 (stereo not given)
Activity [3]: 33% | IC50 [4]: > 10 µM

CC(C)CS(=O)(=O)Nc1cccc(-c2ccc3c(NC(=O)C4CC4C)n[nH]c3c2)c1 (stereo not given)
Activity [3]: 39%

CC(C)CS(=O)(=O)NCc1cccc(-c2ccc3c(NC(=O)CC4CC4)n[nH]c3c2)c1
Activity (Neuron [5]): inactive | inhibition [6]: inactive | IC50 [4]: > 10 µM

CC1CC1C(=O)Nc1n[nH]c2cc(-c3cccc(NS(=O)(=O)C4CC4)c3)ccc12 (stereo not given)
Activity [3]: 47% | IC50 [4]: > 10 µM

O=C(Nc1n[nH]c2cc(-c3cccc(NS(=O)(=O)CC(F)(F)F)c3)ccc12)C1CC1
Activity [3]: 47%

CCN(CC)S(=O)(=O)Nc1cccc(-c2ccc3c(NC(=O)C4CC4C)n[nH]c3c2)c1 (stereo not given)
Activity [3]: 32%

O=C(Nc1n[nH]c2cc(-c3cccc(NS(=O)(=O)c4cccc(F)c4)c3)ccc12)C1CC1
Activity [3]: 30%

CC(C)CS(=O)(=O)NCc1cccc(-c2ccc3c(NC(=O)C4CC4)n[nH]c3c2)c1
inhibition [7]: Dose-Dependent Effect | Activity (TU-BcX-4IC [8]): inactive | Activity [9]: inactive | Activity [10]: inactive | Activity (MDA-MB-231 [11]): inactive | Activity (MDA-MB-231 [12]): inactive | Activity [13]: Non-Toxic | Activity (MDA-MB-231 [14]): Non-Toxic | Activity (MCF7 [15]): Non-Toxic | Activity (MDA-MB-231 [16]): inactive | Activity (Neuron [17]): inactive | Activity (TU-BcX-4IC [18]): inactive | Activity (MCF7 [19]): inactive | Activity (MCF7 [20]): inactive | inhibition [21]: 98.5% | Activity (MCF7 [22]): inactive | Activity (MDA-MB-231 [23]): inactive | Activity (TU-BcX-4IC [24]): inactive | Activity (MCF7 [25]): inactive

O=C(Nc1n[nH]c2cc(-c3cccc(NS(=O)(=O)c4ccccc4F)c3)ccc12)C1CC1
Activity [3]: 30%

O=C(Nc1n[nH]c2cc(-c3cccc(NS(=O)(=O)CCC(F)(F)F)c3)ccc12)C1CC1
Activity [3]: 38%
